Article PMC9476207 (ACS Omega, 2022)

Legend:
Assay in all cases: NCI-60 single-dose antiproliferative screen
Format in all cases: cell-based
OVCAR-4 = conditions: Homo sapiens, OVCAR-4, 48 h, read-out: growth percent
Method in brief: (§1)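 NCI-60 protocol. Lines were grown in RPMI 1640 with 5% FBS and 2 mM L-glutamine, plated and incubated 24 h at 37 °C; time-zero plates were TCA-fixed. The test compound was dissolved in DMSO, diluted in medium with 50 μg/mL gentamicin and given once at a final 10^-5 M (DMSO control) for 48 h. Cells were fixed with cold TCA (1 h, 4 °C) and stained with 0.4% SRB in 1% acetic acid for 10 min. Dye was dissolved in 10 mM Trizma base and read at 515 nm. Growth percent was calculated from time-zero, test and control ODs.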

M14 = conditions: Homo sapiens, M14, 48 h, read-out: growth percent
Method in brief: as §1

SN12C = conditions: Homo sapiens, 48 h, read-out: growth percent
Method in brief: (§2)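 Cells grown in RPMI 1640 with 5% FBS and 2 mM L-glutamine, plated and held 24 h at 37 °C; time-zero plates TCA-fixed. DMSO stocks were diluted in gentamicin-containing medium to a final 10^-5 M, with a DMSO-only control. Exposure 48 h, 5% CO2. Adherent cells TCA-fixed 1 h at 4 °C, stained with 0.4% SRB, solubilised in 10 mM Trizma base, read at 515 nm. Growth percent derived from ODtzero, ODtest and ODctrl.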

HCT-15 = conditions: Homo sapiens, HCT-15, 48 h, read-out: growth percent
Method in brief: as §1

SK-MEL-2 = conditions: Homo sapiens, SK-MEL-2, 48 h, read-out: growth percent
Method in brief: as §2

CCRF-CEM = conditions: Homo sapiens, 48 h, read-out: growth percent
Method in brief: as §1

SK-OV-3 = conditions: Homo sapiens, SK-OV-3, 48 h, read-out: growth percent
Method in brief: as §2

EKVX = conditions: Homo sapiens, 48 h, read-out: growth percent
Method in brief: as §1

SF-268 = conditions: Homo sapiens, SF-268, 48 h, read-out: growth percent
Method in brief: as §1

K-562 = conditions: Homo sapiens, K562, 48 h, read-out: growth percent
Method in brief: as §1

SNB-75 = conditions: Homo sapiens, SNB-75, 48 h, read-out: growth percent
Method in brief: as §2

HOP-92 = conditions: Homo sapiens, HOP-92, 48 h, read-out: growth percent
Method in brief: as §1

BT-549 = conditions: Homo sapiens, BT-549, 48 h, read-out: growth percent
Method in brief: as §1

MALME-3M = conditions: Homo sapiens, 48 h, read-out: growth percent
Method in brief: as §1

NCI-H460 = conditions: Homo sapiens, NCI-H460, 48 h, read-out: growth percent
Method in brief: as §1

UO-31 = conditions: Homo sapiens, UO-31, 48 h, read-out: growth percent
Method in brief: as §2

SNB-19 = conditions: Homo sapiens, SNB-19, 48 h, read-out: growth percent
Method in brief: as §2

TK-10 = conditions: Homo sapiens, TK-10, 48 h, read-out: growth percent
Method in brief: as §2

COLO205 = conditions: Homo sapiens, COLO 205, 48 h, read-out: growth percent
Method in brief: as §1

SK-MEL-5 = conditions: Homo sapiens, SK-MEL-5, 48 h, read-out: growth percent
Method in brief: as §2

T-47D = conditions: Homo sapiens, T47D, 48 h, read-out: growth percent
Method in brief: as §2

SK-MEL-28 = conditions: Homo sapiens, SK-MEL-28, 48 h, read-out: growth percent
Method in brief: as §2

MOLT-4 = conditions: Homo sapiens, MOLT-4, 48 h, read-out: growth percent
Method in brief: as §1

UACC-257 = conditions: Homo sapiens, UACC-257, 48 h, read-out: growth percent
Method in brief: as §2

MDA-MB-435 = conditions: Homo sapiens, MDA-MB-435, 48 h, read-out: growth percent
Method in brief: as §1

U251 = conditions: Homo sapiens, U-251, 48 h, read-out: growth percent
Method in brief: as §2

KM12 = conditions: Homo sapiens, KM12, 48 h, read-out: growth percent
Method in brief: as §1

MDA-MB-231 ATCC = conditions: Homo sapiens, MDA-MB-231, 48 h, read-out: growth percent
Method in brief: as §1

SF-539 = conditions: Homo sapiens, SF-539, 48 h, read-out: growth percent
Method in brief: as §2

SR = conditions: Homo sapiens, 48 h, read-out: growth percent
Method in brief: as §2

MDA-MB-468 = conditions: Homo sapiens, MDA-MB-468, 48 h, read-out: growth percent
Method in brief: as §1

SW-620 = conditions: Homo sapiens, SW-620, 48 h, read-out: growth percent
Method in brief: as §2

HS 578T = conditions: Homo sapiens, 48 h, read-out: growth percent
Method in brief: as §1

A549/ATCC = conditions: Homo sapiens, A549, 48 h, read-out: growth percent
Method in brief: as §1

OVCAR-5 = conditions: Homo sapiens, OVCAR-5, 48 h, read-out: growth percent
Method in brief: as §1

OVCAR-8 = conditions: Homo sapiens, OVCAR-8, 48 h, read-out: growth percent
Method in brief: as §1

Structure (SMILES)	activity at 10 µM (OVCAR-4) [%]	activity at 10 µM (M14) [%]	activity at 10 µM (SN12C) [%]	activity at 10 µM (HCT-15) [%]	activity at 10 µM (SK-MEL-2) [%]	activity at 10 µM (CCRF-CEM) [%]	activity at 10 µM (SK-OV-3) [%]	activity at 10 µM (EKVX) [%]	activity at 10 µM (SF-268) [%]	activity at 10 µM (K-562) [%]	activity at 10 µM (SNB-75) [%]	activity at 10 µM (HOP-92) [%]	activity at 10 µM (BT-549) [%]	activity at 10 µM (MALME-3M) [%]	activity at 10 µM (NCI-H460) [%]	activity at 10 µM (UO-31) [%]	activity at 10 µM (SNB-19) [%]	activity at 10 µM (TK-10) [%]	activity at 10 µM (COLO205) [%]	activity at 10 µM (SK-MEL-5) [%]	also measured
COc1cc(CNC(=O)CCCC/C=C/C(C)C)ccc1OCc1cn(-c2cc(OC)c(OC)c(OC)c2)nn1 [14m, (E)-N-(3-Methoxy-4-((1-(3,4,5-trimethoxyphenyl)-1H-1,2,3-triazol-4-yl)methoxy)benzyl)-8-methylnon-6-enamide]	103	94.5	102	103	97.6	96.3	89.9	95.9	90.5	79.7	95.2	82.5	79.1	98.5	102	117	85.1	91.6	106	77.5	activity at 10 µM (T-47D): 95.8%; activity at 10 µM (SK-MEL-28): 108%; activity at 10 µM (MOLT-4): 92%; activity at 10 µM (UACC-257): 93.6%; activity at 10 µM (MDA-MB-435): 106%; activity at 10 µM (U251): 92.8%; activity at 10 µM (KM12): 103%; activity at 10 µM (MDA-MB-231 ATCC): 92.7%; activity at 10 µM (SF-539): 92%; activity at 10 µM (SR): 86.6%; activity at 10 µM (MDA-MB-468): 80.4%; activity at 10 µM (SW-620): 102%; activity at 10 µM (HS 578T): 69%; activity at 10 µM (A549/ATCC): 91%; activity at 10 µM (OVCAR-5): 109%; activity at 10 µM (OVCAR-8): 88.2%
COc1cc(CNC(=O)CCCC/C=C/C(C)C)ccc1OCc1cn(-c2ccc(C)cc2)nn1 [14n, (E)-N-(3-Methoxy-4-((1-(p-tolyl)-1H-1,2,3-triazol-4-yl)methoxy)benzyl)-8-methylnon-6-enamide]	88.8	93.3	89.3	104	91.9	87.3	94.4	84.8	81.7	80	99.5	83.5	105	110	93.2	75.8	77.9	101	115	86.8	activity at 10 µM (T-47D): 77.4%; activity at 10 µM (SK-MEL-28): 114%; activity at 10 µM (MOLT-4): 83.5%; activity at 10 µM (UACC-257): 88.2%; activity at 10 µM (MDA-MB-435): 109%; activity at 10 µM (U251): 81.7%; activity at 10 µM (KM12): 96%; activity at 10 µM (MDA-MB-231 ATCC): 72.2%; activity at 10 µM (SF-539): 100%; activity at 10 µM (SR): 75.5%; activity at 10 µM (MDA-MB-468): 92.4%; activity at 10 µM (SW-620): 102%; activity at 10 µM (HS 578T): 89.7%; activity at 10 µM (A549/ATCC): 84%; activity at 10 µM (OVCAR-5): 108%; activity at 10 µM (OVCAR-8): 76.5%
CCc1ccc(-n2cc(COc3ccc(CNC(=O)CCCC/C=C/C(C)C)cc3OC)nn2)cc1 [14o, (E)-N-(4-((1-(4-Ethylphenyl)-1H-1,2,3-triazol-4-yl)methoxy)-3-methoxybenzyl)-8-methylnon-6-enamide]	89	99.8	98.5	94.4	95.2	86.8	102	82.1	93	78.6	92.6	86.5	99.1	108	103	93.9	85.7	87.4	121	84	activity at 10 µM (T-47D): 111%; activity at 10 µM (SK-MEL-28): 115%; activity at 10 µM (MOLT-4): 79.6%; activity at 10 µM (UACC-257): 86.4%; activity at 10 µM (MDA-MB-435): 107%; activity at 10 µM (U251): 89.4%; activity at 10 µM (KM12): 100%; activity at 10 µM (MDA-MB-231 ATCC): 88%; activity at 10 µM (SF-539): 104%; activity at 10 µM (SR): 87.5%; activity at 10 µM (MDA-MB-468): 79.8%; activity at 10 µM (SW-620): 103%; activity at 10 µM (HS 578T): 78%; activity at 10 µM (A549/ATCC): 88.3%; activity at 10 µM (OVCAR-5): 112%; activity at 10 µM (OVCAR-8): 91.1%
COc1cc(CNC(=O)CCCC/C=C/C(C)C)ccc1OCc1cn(-c2ccc(C)c(C)c2)nn1 [14p, (E)-N-(4-((1-(3,4-Dimethylphenyl)-1H-1,2,3-triazol-4-yl)methoxy)-3-methoxybenzyl)-8-methylnon-6-enamide]	84.9	93.5	88.4	71.2	90.3	75.5	98.6	79.3	94.6	74.6	91	80.4	93.7	107	86.5	75.7	95.8	109	106	81.5	activity at 10 µM (T-47D): 73.2%; activity at 10 µM (SK-MEL-28): 112%; activity at 10 µM (MOLT-4): 78.5%; activity at 10 µM (UACC-257): 81.9%; activity at 10 µM (MDA-MB-435): 104%; activity at 10 µM (U251): 88.3%; activity at 10 µM (KM12): 97.5%; activity at 10 µM (MDA-MB-231 ATCC): 89.3%; activity at 10 µM (SF-539): 105%; activity at 10 µM (SR): 58.2%; activity at 10 µM (MDA-MB-468): 71.8%; activity at 10 µM (SW-620): 95.2%; activity at 10 µM (HS 578T): 90.7%; activity at 10 µM (A549/ATCC): 82.2%; activity at 10 µM (OVCAR-5): 107%; activity at 10 µM (OVCAR-8): 83.3%
